The target in series [1] is T1, Progesterone receptor (Homo sapiens, UniProt P06401).
T1 sequence (P06401 whole entry): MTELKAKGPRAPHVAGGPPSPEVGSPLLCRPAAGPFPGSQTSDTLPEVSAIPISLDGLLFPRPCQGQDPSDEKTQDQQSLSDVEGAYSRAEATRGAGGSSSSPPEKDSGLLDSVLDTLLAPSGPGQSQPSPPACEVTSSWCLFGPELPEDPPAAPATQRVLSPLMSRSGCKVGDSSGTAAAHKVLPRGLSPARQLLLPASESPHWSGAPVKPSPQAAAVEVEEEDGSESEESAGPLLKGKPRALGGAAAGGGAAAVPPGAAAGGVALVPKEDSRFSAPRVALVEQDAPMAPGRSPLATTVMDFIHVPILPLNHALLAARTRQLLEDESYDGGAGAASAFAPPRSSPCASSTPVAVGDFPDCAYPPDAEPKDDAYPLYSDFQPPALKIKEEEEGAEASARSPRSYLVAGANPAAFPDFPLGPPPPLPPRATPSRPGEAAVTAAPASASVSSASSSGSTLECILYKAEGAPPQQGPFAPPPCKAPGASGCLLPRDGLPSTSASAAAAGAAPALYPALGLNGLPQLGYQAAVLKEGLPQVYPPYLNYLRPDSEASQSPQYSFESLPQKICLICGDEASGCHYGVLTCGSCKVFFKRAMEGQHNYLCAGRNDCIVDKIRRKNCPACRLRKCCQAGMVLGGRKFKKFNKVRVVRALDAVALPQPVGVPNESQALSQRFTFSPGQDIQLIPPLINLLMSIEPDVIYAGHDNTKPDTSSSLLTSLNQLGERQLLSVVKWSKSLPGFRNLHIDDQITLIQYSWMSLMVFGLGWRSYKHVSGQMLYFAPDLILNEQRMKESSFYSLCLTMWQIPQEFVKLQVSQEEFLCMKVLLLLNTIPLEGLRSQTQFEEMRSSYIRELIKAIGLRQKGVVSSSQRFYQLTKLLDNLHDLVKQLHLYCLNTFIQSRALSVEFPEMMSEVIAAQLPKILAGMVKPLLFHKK
Kind of series: Antagonist activity against progesterone receptor (PR) in an alkaline phosphatase assay in the T47D human breast carcinoma cell line. It counts as functional, cell-based.

Series [2] addresses T1, Progesterone receptor. As to the kind of experiment: Antagonist activity against progesterone receptor (PR) in an assay using PRE-luciferase plasmid co-transfected CV-1 cells. It counts as functional, cell-based. A digest of the protocol:
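CV-1 cells cotransfected with hPR and PRE-luciferase plasmids, luciferase read-out; IC50 averaged from at least duplicate determinations.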

Series [3] has as its target T2, Progesterone receptor (Rattus norvegicus) (UniProt Q63449).
T2 sequence (whole entry): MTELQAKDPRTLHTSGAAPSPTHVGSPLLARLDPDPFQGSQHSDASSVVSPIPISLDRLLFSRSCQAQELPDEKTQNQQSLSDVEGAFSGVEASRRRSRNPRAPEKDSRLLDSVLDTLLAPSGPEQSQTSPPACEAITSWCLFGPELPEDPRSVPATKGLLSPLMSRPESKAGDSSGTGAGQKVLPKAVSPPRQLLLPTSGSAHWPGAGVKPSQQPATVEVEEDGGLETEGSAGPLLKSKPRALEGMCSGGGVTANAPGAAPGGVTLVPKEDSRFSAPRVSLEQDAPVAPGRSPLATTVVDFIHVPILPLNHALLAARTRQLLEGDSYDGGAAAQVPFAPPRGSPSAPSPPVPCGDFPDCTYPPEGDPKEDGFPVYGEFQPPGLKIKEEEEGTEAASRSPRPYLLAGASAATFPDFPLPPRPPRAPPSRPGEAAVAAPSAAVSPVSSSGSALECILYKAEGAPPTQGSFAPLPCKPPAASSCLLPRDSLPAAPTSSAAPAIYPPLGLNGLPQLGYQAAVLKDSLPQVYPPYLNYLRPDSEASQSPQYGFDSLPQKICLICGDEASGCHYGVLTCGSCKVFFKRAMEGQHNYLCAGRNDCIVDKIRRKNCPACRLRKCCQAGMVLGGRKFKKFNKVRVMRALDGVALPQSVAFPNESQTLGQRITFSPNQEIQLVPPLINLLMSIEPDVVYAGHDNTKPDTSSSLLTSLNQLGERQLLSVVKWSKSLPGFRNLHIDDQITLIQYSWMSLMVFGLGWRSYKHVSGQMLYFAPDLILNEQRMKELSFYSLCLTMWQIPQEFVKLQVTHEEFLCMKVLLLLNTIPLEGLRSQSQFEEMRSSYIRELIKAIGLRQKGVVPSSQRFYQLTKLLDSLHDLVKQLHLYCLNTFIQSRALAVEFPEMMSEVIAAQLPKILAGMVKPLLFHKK
Kind of series: Inhibitory activity against progesterone receptor (PR) in ovariectomized mature female rat decidualization model. The series is classed as functional. A digest of the protocol: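 Ovariectomized mature rats dosed orally for 7 days, with progesterone 5.6 mg/kg SC given alongside; vehicle-only controls. Decidual response (D/C) measured 24 h after the final treatment, seven animals per point. ED50 averaged from at least duplicate determinations.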

The target in series [4] is T1, Progesterone receptor. As to the kind of experiment: Agonist activity against progesterone receptor (PR) in an alkaline phosphatase assay in the T47D human breast carcinoma cell line. It counts as functional, cell-based. A digest of the protocol:
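T47D human breast carcinoma cells scored for PR agonism via alkaline phosphatase read-out; EC50 taken as the mean of at least duplicate determinations.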

Series [5] can be described thus: Plasma clearance (Cl) for the compound in female rats for a dose of 1 mg/kg administered intravenously. The series is classed as ADME, organism-based. On the set-up: dose 1 mg/kg, route intravenous. To be noted: rat, iv, read-out: Clp (converted).
A short description of series [6]: Half life in female rats for a dose of 1 mg/kg administered intravenously. On the set-up: dose 1 mg/kg, route intravenous. Particulars: rat, in vivo, iv. It counts as ADME, organism-based.
A short description of series [7]: Area under the curve (AUC) for the compound in female rats for a dose of 1 mg/kg administered intravenously. The series is classed as ADME, organism-based. More on the design: dose 1 mg/kg, route intravenous. Particulars: rat, in vivo, iv.
Series [8] concerns the target T2, Progesterone receptor (Rattus norvegicus). Kind of series: inhibitory activity against progesterone receptor (PR) in ovariectomized mature female rat complement C3 model. The series is classed as functional. A digest of the protocol:
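Adult ovariectomized rats given oral doses; read-out is reversal of progestin down-regulation of estrogen-induced complement C3 synthesis in uterine epithelium. ED50 averaged from at least duplicate determinations.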

A value given as a limit tells only on which side of the number the result lay.

Regarding `CC1(C)OC(=O)Nc2ccc(-c3cccc(F)c3)cc21`, the IC50 at Progesterone receptor [1] stood at 8.2 nM; at Progesterone receptor [2] it was 3.8 nM. In series [3], this compound displayed an ED50 of 1.5 mg/kg.
`CC1(C)OC(=O)Nc2ccc(-c3cc(F)cc(Cl)c3)cc21` displayed an EC50 at Progesterone receptor [4] of 500 nM. The same compound had an IC50 on Progesterone receptor [2] of 2.6 nM. For the same compound, the ED50 in series [3] is 2 mg/kg.
As to `COc1cccc(-c2ccc3c(c2)C(C)(C)OC(=O)N3)c1`, the IC50 came to 19.5 nM against Progesterone receptor [1] and 38.3 nM on Progesterone receptor [2].
The corresponding values for `CC1(C)OC(=O)Nc2ccc(-c3ccccc3Cl)cc21` are 300 nM and 500 nM.
As to `CC1(C)OC(=O)Nc2ccc(-c3cccc(C#N)c3)cc21`, the clearance in series [5] is 36.3 mL/min/kg. The IC50 against Progesterone receptor [1] came to 17 nM; on Progesterone receptor [2], 9.9 nM. The half-life in series [6] is 36 min. The same compound gave an AUC in series [7] of 460 ng·h/mL. The compound further gave an ED50 in series [3] of 7 mg/kg.
`CC1(C)OC(=O)Nc2ccc(-c3ccc(F)c(C#N)c3)cc21` registered an IC50 on Progesterone receptor [1] of 15.1 nM.
As to `CC#C[C@]1(O)CC[C@H]2[C@@H]3CCC4=CC(=O)CCC4=C3[C@@H](c3ccc(N(C)C)cc3)C[C@@]21C`, the ED50 is 1.7 mg/kg in series [8] and 0.3 mg/kg in series [3].
As for `CC1(C)OC(=O)Nc2ccc(-c3cccc(Cl)c3)cc21`, the IC50 was found to be 30 nM on Progesterone receptor [1] and 9.3 nM at Progesterone receptor [2]. Moreover, in series [3], the ED50 was over 30 mg/kg.
For `CC1(C)OC(=O)Nc2c(F)cc(-c3cc(F)cc(C#N)c3)cc21` the same measures were 26.2 nM, 98.8 nM and 0.6 mg/kg.
In the case of `CC1(C)OC(=O)Nc2ccc(-c3ccc(Cl)cc3)cc21`, the IC50 on Progesterone receptor [1] turned out to be 30 nM; against Progesterone receptor [2], 642 nM.

The record behind these values is ChEMBL document CHEMBL1135816, “6-Aryl-1,4-dihydro-benzo[d][1,3]oxazin- 2-ones: a novel class of potent, selective, and orally active nonsteroidal progesterone receptor antagonists” (J Med Chem, 2002).
